From ChEMBL document CHEMBL1157912, “Impact of nature and length of linker incorporated in agonists on toll-like receptor 9-mediated immune responses” (J Med Chem, 2010)

What was measured:
[1] = target: T1, Toll-like receptor 9 (Mus musculus) (UniProt Q9EQU3); test: Activation of mouse TLR9 expressed in HEK293 cells assessed as induction of NF-kappaB activity after 18 hrs by SEAP assay; format: cell-based
T1 sequence (whole entry): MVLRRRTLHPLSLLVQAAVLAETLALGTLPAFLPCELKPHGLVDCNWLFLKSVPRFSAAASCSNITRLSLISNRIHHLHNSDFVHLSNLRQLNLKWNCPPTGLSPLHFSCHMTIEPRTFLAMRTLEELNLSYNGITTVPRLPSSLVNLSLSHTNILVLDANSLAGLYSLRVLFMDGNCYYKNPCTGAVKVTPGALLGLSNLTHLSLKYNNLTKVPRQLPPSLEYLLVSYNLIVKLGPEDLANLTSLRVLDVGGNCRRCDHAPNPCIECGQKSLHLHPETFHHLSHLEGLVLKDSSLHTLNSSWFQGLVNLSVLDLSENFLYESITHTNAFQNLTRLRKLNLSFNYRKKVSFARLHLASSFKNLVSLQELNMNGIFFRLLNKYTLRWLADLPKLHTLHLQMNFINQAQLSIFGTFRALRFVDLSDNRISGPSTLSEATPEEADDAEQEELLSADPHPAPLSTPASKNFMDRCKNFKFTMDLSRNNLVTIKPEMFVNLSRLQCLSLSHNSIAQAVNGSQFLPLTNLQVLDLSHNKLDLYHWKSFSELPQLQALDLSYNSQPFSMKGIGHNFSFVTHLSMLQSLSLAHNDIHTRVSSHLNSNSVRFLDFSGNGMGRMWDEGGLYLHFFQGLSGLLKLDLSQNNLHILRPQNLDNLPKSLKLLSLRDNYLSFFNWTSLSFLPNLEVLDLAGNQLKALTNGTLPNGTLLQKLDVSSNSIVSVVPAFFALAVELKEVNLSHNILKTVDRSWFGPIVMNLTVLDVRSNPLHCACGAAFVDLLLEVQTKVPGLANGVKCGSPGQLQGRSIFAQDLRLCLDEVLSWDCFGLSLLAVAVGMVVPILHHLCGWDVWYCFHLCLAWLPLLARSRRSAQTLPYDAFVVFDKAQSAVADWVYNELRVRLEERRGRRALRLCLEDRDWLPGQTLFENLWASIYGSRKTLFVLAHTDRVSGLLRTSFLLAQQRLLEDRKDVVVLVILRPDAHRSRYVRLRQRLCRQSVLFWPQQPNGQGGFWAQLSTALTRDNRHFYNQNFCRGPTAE
Summary of the method: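 HEK293 cells stably expressing mouse TLR9 were grown in DMEM with 10% heat-inactivated FBS. At 80% confluence they were transiently transfected with a SEAP reporter plasmid (100 ng/well, lipofectamine) for 6 h. Medium was then replaced and agonists were added for 18 h. Supernatant SEAP was read with QuantiBlue substrate at 620-645 nm. Results are expressed as fold NF-κB activity over PBS control.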

[2] = target: T2, Toll-like receptor 9 (Homo sapiens) (UniProt Q9NR96); test: Induction of TLR9-mediated immune stimulation in human PBMC assessed as MCP1 production at 2 ug/ml after 24 hrs by luminex multiplex assay (RVb = 0.08 +/- 0.02 ng/ml)
T2 sequence (whole entry): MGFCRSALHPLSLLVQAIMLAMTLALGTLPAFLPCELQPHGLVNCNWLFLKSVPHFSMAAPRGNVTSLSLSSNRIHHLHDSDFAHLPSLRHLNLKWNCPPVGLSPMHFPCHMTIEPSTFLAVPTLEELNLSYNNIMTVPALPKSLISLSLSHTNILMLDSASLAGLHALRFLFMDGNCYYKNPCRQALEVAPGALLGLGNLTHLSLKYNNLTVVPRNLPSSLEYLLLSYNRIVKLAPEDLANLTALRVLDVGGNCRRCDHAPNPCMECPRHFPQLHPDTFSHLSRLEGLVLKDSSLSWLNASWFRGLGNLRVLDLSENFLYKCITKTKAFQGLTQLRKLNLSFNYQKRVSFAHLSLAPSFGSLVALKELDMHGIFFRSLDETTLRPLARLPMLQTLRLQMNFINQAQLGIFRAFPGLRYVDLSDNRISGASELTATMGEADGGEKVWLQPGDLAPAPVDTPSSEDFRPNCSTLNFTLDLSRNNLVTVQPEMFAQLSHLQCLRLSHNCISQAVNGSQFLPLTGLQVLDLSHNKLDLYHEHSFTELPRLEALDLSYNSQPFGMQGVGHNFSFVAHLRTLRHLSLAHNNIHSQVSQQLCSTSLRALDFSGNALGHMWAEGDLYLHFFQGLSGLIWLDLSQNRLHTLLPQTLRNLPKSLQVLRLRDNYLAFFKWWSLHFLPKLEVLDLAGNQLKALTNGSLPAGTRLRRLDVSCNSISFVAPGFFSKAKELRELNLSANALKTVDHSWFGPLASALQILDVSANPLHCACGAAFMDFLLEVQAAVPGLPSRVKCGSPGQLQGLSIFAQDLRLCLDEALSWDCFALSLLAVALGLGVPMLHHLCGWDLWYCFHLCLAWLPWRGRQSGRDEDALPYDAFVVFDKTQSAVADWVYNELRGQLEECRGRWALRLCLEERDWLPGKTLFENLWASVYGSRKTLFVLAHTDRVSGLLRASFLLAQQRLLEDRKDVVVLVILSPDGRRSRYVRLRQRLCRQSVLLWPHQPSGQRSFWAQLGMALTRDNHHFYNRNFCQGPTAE

[3] = target: T2, Toll-like receptor 9 (Homo sapiens); test: Induction of TLR9-mediated immune stimulation in human PBMC assessed as IL6 production at 10 ug/ml after 24 hrs by luminex multiplex assay (RVb = 0.01 ng/ml)
[4] = target: T2, Toll-like receptor 9 (Homo sapiens); test: Induction of TLR9-mediated immune stimulation in human PBMC assessed as MCP1 production at 10 ug/ml after 24 hrs by luminex multiplex assay (RVb = 0.08 +/- 0.02 ng/ml)
[5] = target: T2, Toll-like receptor 9 (Homo sapiens); test: Induction of TLR9-mediated immune stimulation in human PBMC assessed as MIP1beta production at 10 ug/ml after 24 hrs by luminex multiplex assay (RVb = 0.03 +/- 0.02 ng/ml)
[6] = target: T2, Toll-like receptor 9 (Homo sapiens); test: Induction of TLR9-mediated immune stimulation in human PBMC assessed as IP10 production at 10 ug/ml after 24 hrs by luminex multiplex assay (RVb = 0.00 ng/ml)
[7] = target: T2, Toll-like receptor 9 (Homo sapiens); test: Induction of TLR9-mediated immune stimulation in human PBMC assessed as MIP1alpha production at 10 ug/ml after 24 hrs by luminex multiplex assay (RVb = 0.01 ng/ml)
[8] = target: T1, Toll-like receptor 9 (Mus musculus); test: Induction of TLR9-mediated IL12 production in C57BL/6 mouse spleen cells after 24 hrs by ELISA; format: cell-based
Summary of the method: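 C57BL/6 mouse spleen cells were cultured with agonists at 0.1, 0.3, 1, 3 and 10 μg/mL for 24 h. Secreted IL-12 and IL-6 in the supernatants were measured by ELISA. Values are averages of triplicate wells from one representative of at least two independent experiments.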

[9] = target: T2, Toll-like receptor 9 (Homo sapiens); test: Induction of TLR9-mediated immune stimulation in human PBMC assessed as IL6 production at 2 ug/ml after 24 hrs by luminex multiplex assay (RVb = 0.01 ng/ml)

Row | Activity [1] | Activity [2] [ng/mL] | Activity [3] [ng/mL] | Activity [4] [ng/mL] | Activity [5] [ng/mL] | Activity [6] [ng/mL] | Activity [7] [ng/mL] | Activity [8] | Activity [9] [ng/mL] | Compound
1 | Dose-dependent effect | 0.25 | 0.47 | 0.64 | 0.61 | 0.02 | 0.17 | Dose-dependent effect | 0.31 | Cc1cn([C@H]2C[C@H](OCCC(O)CCOP(=O)(S)O[C@H]3C[C@H](n4cc(C)c(=O)[nH]c4=O)O[C@@H]3COP(=O)(S)O[C@H]3[C@@H](O)[C@H](n4ccc(N)nc4=O)O[C@@H]3COP(=O)(S)O[C@H]3C[C@H](n4cc(C)c(=O)[nH]c4=O)O[C@@H]3COP(=O)(S)O[C@H]3C[C@H](n4cc(C)c(=O)[nH]c4=O)O[C@@H]3COP(=O)(S)O[C@H]3C[C@H](n4ccc5c(=O)[nH]c(N)nc54)O[C@@H]3COP(=O)(S)O[C@H]3[C@@H](O)[C@H](n4ccc(N)nc4=O)O[C@@H]3COP(=O)(S)O[C@H]3C[C@H](n4cc(C)c(=O)[nH]c4=O)O[C@@H]3COP(=O)(S)O[C@H]3[C@@H](O)[C@H](n4cnc5c(=O)[nH]c(N)nc54)O[C@@H]3COP(=O)(S)O[C@H]3C[C@H](n4cc(C)c(=O)[nH]c4=O)O[C@@H]3COP(=O)(S)O[C@H]3[C@@H](O)[C@H](n4ccc(N)nc4=O)O[C@@H]3COP(=O)(S)O[C@H]3C[C@H](n4cc(C)c(=O)[nH]c4=O)O[C@@H]3CO)[C@@H](COP(=O)(S)O[C@H]3[C@@H](O)[C@H](n4ccc(N)nc4=O)O[C@@H]3COP(=O)(S)O[C@H]3C[C@H](n4cc(C)c(=O)[nH]c4=O)O[C@@H]3COP(=O)(S)O[C@H]3C[C@H](n4cc(C)c(=O)[nH]c4=O)O[C@@H]3COP(=O)(S)O[C@H]3C[C@H](n4ccc5c(=O)[nH]c(N)nc54)O[C@@H]3COP(=O)(S)O[C@H]3[C@@H](O)[C@H](n4ccc(N)nc4=O)O[C@@H]3COP(=O)(S)O[C@H]3C[C@H](n4cc(C)c(=O)[nH]c4=O)O[C@@H]3COP(=O)(S)O[C@H]3[C@@H](O)[C@H](n4cnc5c(=O)[nH]c(N)nc54)O[C@@H]3COP(=O)(S)O[C@H]3C[C@H](n4cc(C)c(=O)[nH]c4=O)O[C@@H]3COP(=O)(S)O[C@H]3[C@@H](O)[C@H](n4ccc(N)nc4=O)O[C@@H]3COP(=O)(S)O[C@H]3C[C@H](n4cc(C)c(=O)[nH]c4=O)O[C@@H]3CO)O2)c(=O)[nH]c1=O (stereo partly drawn)
2 | Dose-dependent effect | 0.25 | 0.58 | 3.31 | 0.9 | 0.04 | 0.27 | Dose-dependent effect | 0.16 | Cc1cn([C@H]2C[C@H](OCCOCCOCCOCCOCCOCCOP(=O)(S)O[C@H]3C[C@H](n4cc(C)c(=O)[nH]c4=O)O[C@@H]3COP(=O)(S)O[C@H]3[C@@H](O)[C@H](n4ccc(N)nc4=O)O[C@@H]3COP(=O)(S)O[C@H]3C[C@H](n4cc(C)c(=O)[nH]c4=O)O[C@@H]3COP(=O)(S)O[C@H]3C[C@H](n4cc(C)c(=O)[nH]c4=O)O[C@@H]3COP(=O)(S)O[C@H]3C[C@H](n4ccc5c(=O)[nH]c(N)nc54)O[C@@H]3COP(=O)(S)O[C@H]3[C@@H](O)[C@H](n4ccc(N)nc4=O)O[C@@H]3COP(=O)(S)O[C@H]3C[C@H](n4cc(C)c(=O)[nH]c4=O)O[C@@H]3COP(=O)(S)O[C@H]3[C@@H](O)[C@H](n4cnc5c(=O)[nH]c(N)nc54)O[C@@H]3COP(=O)(S)O[C@H]3C[C@H](n4cc(C)c(=O)[nH]c4=O)O[C@@H]3COP(=O)(S)O[C@H]3[C@@H](O)[C@H](n4ccc(N)nc4=O)O[C@@H]3COP(=O)(S)O[C@H]3C[C@H](n4cc(C)c(=O)[nH]c4=O)O[C@@H]3CO)[C@@H](COP(=O)(S)O[C@H]3[C@@H](O)[C@H](n4ccc(N)nc4=O)O[C@@H]3COP(=O)(S)O[C@H]3C[C@H](n4cc(C)c(=O)[nH]c4=O)O[C@@H]3COP(=O)(S)O[C@H]3C[C@H](n4cc(C)c(=O)[nH]c4=O)O[C@@H]3COP(=O)(S)O[C@H]3C[C@H](n4ccc5c(=O)[nH]c(N)nc54)O[C@@H]3COP(=O)(S)O[C@H]3[C@@H](O)[C@H](n4ccc(N)nc4=O)O[C@@H]3COP(=O)(S)O[C@H]3C[C@H](n4cc(C)c(=O)[nH]c4=O)O[C@@H]3COP(=O)(S)O[C@H]3[C@@H](O)[C@H](n4cnc5c(=O)[nH]c(N)nc54)O[C@@H]3COP(=O)(S)O[C@H]3C[C@H](n4cc(C)c(=O)[nH]c4=O)O[C@@H]3COP(=O)(S)O[C@H]3[C@@H](O)[C@H](n4ccc(N)nc4=O)O[C@@H]3COP(=O)(S)O[C@H]3C[C@H](n4cc(C)c(=O)[nH]c4=O)O[C@@H]3CO)O2)c(=O)[nH]c1=O (stereo partly drawn)
